ChEMBL document CHEMBL1129571 (J Med Chem, 1996)

Legend:
[1] = molecular target: Aldo-keto reductase family 1 member B1 (Rattus norvegicus) (UniProt P07943); assay: In vitro inhibitory activity against partially purified rat lens Aldose reductase at a dose of 5e-7M
Summary of the method: (§1)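 Rat lens AR partially purified from male Wister rat lenses: homogenized in 10 mM phosphate pH 7.0 with 5 mM 2-mercaptoethanol and 1 mM EDTA, then 30–80% ammonium sulfate cut, dialyzed. NADPH decrease followed at 340 nm.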

[2] = Ratio of AR IC50 and ALR IC50 of rat lens and kidney enzyme; assay type: tissue-based; conditions: Lens of camera-type eye
[3] = molecular target: Aldo-keto reductase family 1 member A1 (Rattus norvegicus, UniProt P51635); assay: In vitro inhibitory activity against rat kidney Aldehyde reductase
Sequence of Aldo-keto reductase family 1 member A1 (P51635 whole entry, looked up): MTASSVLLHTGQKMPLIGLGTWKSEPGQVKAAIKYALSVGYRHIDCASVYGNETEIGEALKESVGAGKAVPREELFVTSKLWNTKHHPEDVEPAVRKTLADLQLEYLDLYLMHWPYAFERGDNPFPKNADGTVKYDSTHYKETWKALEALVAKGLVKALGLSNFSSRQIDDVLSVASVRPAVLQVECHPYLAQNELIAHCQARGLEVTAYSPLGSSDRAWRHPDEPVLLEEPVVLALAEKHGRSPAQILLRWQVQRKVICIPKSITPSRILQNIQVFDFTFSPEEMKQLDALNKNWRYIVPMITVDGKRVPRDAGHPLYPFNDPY

[4] = molecular target: Aldo-keto reductase family 1 member B1 (Rattus norvegicus, UniProt P07943); assay: In vitro inhibitory activity against rat lens Aldose reductase; summary of the method: as §1

Q: Which inhibition [1] does the source give for `O=C(O)CN1C(=O)C(=O)N(CCCCc2ccccc2)C1=O` here?
A: 25%

Q: With `O=C(O)CN1C(=O)C(=O)N(CCc2ccccc2Cl)C1=O` as the compound, how does the inhibition [1] read?
A: 37%

Q: Which inhibition [1] does the source give for `COc1cccc(CN2C(=O)C(=O)N(CC(=O)O)C2=O)c1` here?
A: 44%

Q: With `O=C(O)CN1C(=O)C(=O)N(Cc2ccc([N+](=O)[O-])cc2)C1=O` as the compound, how does the inhibition [1] read?
A: 26%

Q: With `COc1ccccc1CN1C(=O)C(=O)N(CC(=O)O)C1=O` as the compound, how does the inhibition [1] read?
A: 16%

Q: With `O=C(O)CN1C(=O)C(=O)N(Cc2ccc(Cl)cc2)C1=O` as the compound, how does the inhibition [1] read?
A: 56%

Q: With `O=C(O)CN1C(=O)C(=O)N(Cc2ccc(F)cc2)C1=O` as the compound, how does the inhibition [1] read?
A: 9%

Q: With `O=C(O)CN1C(=O)C(=O)N(Cc2ccc(Cl)c(Cl)c2)C1=O` as the compound, how does the Ratio [2] read?
A: > 2000

Q: What about the inhibition [1] of the same compound?
A: 77%

Q: What about the IC50 [3] of the same compound?
A: > 100000 nM

Q: And the IC50 [4]?
A: 50 nM

Q: For `O=C(O)CN1C(=O)C(=O)N(CCc2ccccc2)C1=O`, which inhibition [1] is on record?
A: 30%

Q: Which inhibition [1] does the source give for `O=C(O)CN1C(=O)C(=O)N(CCCc2ccccc2)C1=O` here?
A: 16%

Q: Which inhibition [1] does the source give for `CCOC(=O)CN1C(=O)C(=O)N(Cc2cccc([N+](=O)[O-])c2)C1=O` here?
A: 31%

Q: For `O=C(O)CN1C(=O)C(=O)N(Cc2ccccc2[N+](=O)[O-])C1=O`, which inhibition [1] is on record?
A: 66%

Q: For `COc1ccc(CCN2C(=O)C(=O)N(CC(=O)O)C2=O)cc1OC`, which inhibition [1] is on record?
A: 42%

Q: Which inhibition [1] does the source give for `O=C(O)CN1C(=O)C(=O)N(Cc2cccc([N+](=O)[O-])c2)C1=O` here?
A: 75%

Q: Which inhibition [1] does the source give for `COc1ccc(CN2C(=O)C(=O)N(CC(=O)O)C2=O)cc1OC` here?
A: 29%

Q: For `Cc1ccc(CN2C(=O)C(=O)N(CC(=O)O)C2=O)cc1`, which inhibition [1] is on record?
A: 30%

Q: For `O=C(O)CN1C(=O)C(=O)N(Cc2ccccc2Cl)C1=O`, which inhibition [1] is on record?
A: 32%

Q: With `Cc1ccc(CCN2C(=O)C(=O)N(CC(=O)O)C2=O)cc1` as the compound, how does the inhibition [1] read?
A: 42%

Q: For `O=C(O)CN1C(=O)C(=O)N(CCc2cccc([N+](=O)[O-])c2)C1=O`, which inhibition [1] is on record?
A: 36%

Q: For `Cc1ccccc1CN1C(=O)C(=O)N(CC(=O)O)C1=O`, which inhibition [1] is on record?
A: 41%

Q: With `O=C(O)CN1C(=O)C(=O)N(CCc2ccc(Cl)c(Cl)c2)C1=O` as the compound, how does the inhibition [1] read?
A: 57%

Q: With `O=C(O)CN1C(=O)C(=O)N(CCc2ccc(Br)cc2)C1=O` as the compound, how does the inhibition [1] read?
A: 47%

Q: With `O=C(O)CN1C(=O)C(=O)N(Cc2cccc(Cl)c2)C1=O` as the compound, how does the inhibition [1] read?
A: 31%

Q: For `O=C(O)CN1C(=O)C(=O)N(Cc2ccc(Br)cc2)C1=O`, which inhibition [1] is on record?
A: 65%

Q: With `O=C(O)CN1C(=O)C(=O)N(Cc2ccc(Cl)cc2Cl)C1=O` as the compound, how does the Ratio [2] read?
A: 460

Q: And the inhibition [1]?
A: 68%

Q: What about the IC50 [3] of the same compound?
A: 46000 nM

Q: And the IC50 [4]?
A: 100 nM

Q: Which inhibition [1] does the source give for `O=C(O)CN1C(=O)C(=O)N(Cc2ccccc2)C1=O` here?
A: 17%
